ChEMBL document CHEMBL5029148, “Discovery of Arylsulfonamides as Dual Orexin Receptor Agonists” (J Med Chem, 2021)
The source made the active and inactive calls. The rule behind the calls is not given here.

Legend:
Mus musculus [1] = assay: Sleep modulation activity in mouse assessed as reduction in number of episodes of non-rapid eye movement sleep at 40 mg/kg, ip measured after 4 hrs post injection
Mus musculus [2] = assay: Sleep modulation activity in mouse assessed as effect on number of episodes of rapid eye movement sleep at 40 mg/kg, ip measured after 4 hrs post injection; type: functional, organism-based
How it was run: (§1)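 Twelve-month-old mice implanted under ketamine/xylazine with telemetric EEG/EMG electrodes, and allowed 7–10 days or more to recover. They were housed on 12-h light/dark (lights on 06:00) at 21–22°C. Counterbalanced crossover: 40 mg/kg i.p. in 0.3 ml saline or saline, given at ZT 4–4.5, at least 48 h apart. Manual 10-s epoch scoring (wake/NREM/REM) over 0–4 h gave % time, transitions, episode number and duration. Mean ± SEM.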

Mus musculus [3] = assay: Sleep modulation activity in mouse assessed as increase in time spent in wakefulness at 40 mg/kg, ip measured after 4 hrs post injection; type: functional, organism-based
How it was run: as §1

Mus musculus [4] = assay: Sleep modulation activity in mouse assessed as reduction in transition between states by measuring stabilization of reduced sleep/wake fragmentation at 40 mg/kg, ip measured after 4 hrs post injection; type: functional, organism-based
How it was run: as §1

Mus musculus [5] = assay: Sleep modulation activity in mouse assessed as decrease in time spent in rapid eye movement sleep at 40 mg/kg, ip measured after 4 hrs post injection; type: functional, organism-based
How it was run: as §1

Mus musculus [6] = assay: Sleep modulation activity in mouse assessed as reduction in number of episodes of wake at 40 mg/kg, ip measured after 4 hrs post injection
Mus musculus [7] = assay: Sleep modulation activity in mouse assessed as decrease in time spent in non-rapid eye movement sleep at 40 mg/kg, ip measured after 4 hrs post injection; type: functional, organism-based
How it was run: as §1

Orexin receptor type 2 [8] = target: T1, Orexin receptor type 2 (Homo sapiens, UniProt O43614); assay: Agonist activity at human OX2R stably expressed in CHO RD-HGA16 cells assessed as fluorescence changes measured after 30 mins by calcium mobilization assay; type: functional, cell-based
T1 sequence (O43614 whole entry): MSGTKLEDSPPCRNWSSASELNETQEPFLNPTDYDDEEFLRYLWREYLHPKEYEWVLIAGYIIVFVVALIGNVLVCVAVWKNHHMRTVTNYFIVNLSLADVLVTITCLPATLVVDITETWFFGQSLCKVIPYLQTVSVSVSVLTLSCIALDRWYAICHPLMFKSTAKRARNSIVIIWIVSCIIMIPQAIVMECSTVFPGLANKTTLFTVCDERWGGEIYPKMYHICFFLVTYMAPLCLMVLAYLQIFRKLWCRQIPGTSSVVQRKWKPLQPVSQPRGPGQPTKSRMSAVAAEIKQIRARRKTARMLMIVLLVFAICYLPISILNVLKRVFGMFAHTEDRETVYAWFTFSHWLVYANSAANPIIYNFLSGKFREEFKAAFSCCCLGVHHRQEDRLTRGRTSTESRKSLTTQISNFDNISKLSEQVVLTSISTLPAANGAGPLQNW

[9] = target: T2, Orexin/Hypocretin receptor type 1 (Homo sapiens, UniProt O43613); assay: Agonist activity at human OX1R stably expressed in CHO RD-HGA16 cells assessed as fluorescence changes measured after 30 mins by calcium mobilization assay; type: functional, cell-based
T2 sequence (O43613 whole entry): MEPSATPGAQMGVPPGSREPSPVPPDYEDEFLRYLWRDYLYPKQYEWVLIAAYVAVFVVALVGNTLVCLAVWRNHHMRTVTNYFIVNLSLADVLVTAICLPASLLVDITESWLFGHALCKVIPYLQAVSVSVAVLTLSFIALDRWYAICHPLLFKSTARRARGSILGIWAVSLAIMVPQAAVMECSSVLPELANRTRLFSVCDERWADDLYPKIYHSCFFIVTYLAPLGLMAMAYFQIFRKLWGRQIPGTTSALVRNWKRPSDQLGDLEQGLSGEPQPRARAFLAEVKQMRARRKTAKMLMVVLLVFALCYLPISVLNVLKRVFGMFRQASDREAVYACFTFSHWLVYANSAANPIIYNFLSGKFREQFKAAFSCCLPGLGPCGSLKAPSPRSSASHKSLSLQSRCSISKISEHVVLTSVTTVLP

[10] = target: T2, Orexin/Hypocretin receptor type 1; assay: Agonist activity at human OX1R stably expressed in CHO cells; type: functional, cell-based, CHO-RD-HGA16
Orexin receptor type 2 [11] = target: T1, Orexin receptor type 2; assay: Agonist activity at human OX2R stably expressed in CHO cells; type: functional, cell-based, CHO-RD-HGA16
Mus musculus [12] = assay: Sleep modulation activity in mouse assessed as increase in time spent in wakefulness during light phase at 40 to 60 mg/kg, ip measured up to 3 hrs of post injection; details: dose 40-60 mg/kg, time hrs <=3
Mus musculus [13] = assay: Sleep modulation activity in mouse assessed as increase in time spent in wakefulness during light phase at 30 to 300 nmol, icv measured up to 3 hrs of post injection; type: functional, organism-based; details: dose 30-300 nmol, time hrs <=3
Mus musculus [14] = assay: Sleep modulation activity in mouse assessed as increase in time spent in wakefulness during light phase at 20 mg/kg, ip measured up to 6 hrs of post injection; type: functional, organism-based; details: time hrs <=6
Mus musculus [15] = assay: Sleep modulation activity in mouse assessed as decrease in time spent in non-rapid eye movement sleep during light phase at 30 to 300 nmol, icv measured up to 3 hrs of post injection; type: functional, organism-based; details: dose 30-300 nmol, time hrs <=3
Mus musculus [16] = assay: Sleep modulation activity in mouse assessed as increase in time spent in rapid eye movement sleep during light phase at 20 mg/kg, ip measured up to 6 hrs of post injection; type: functional, organism-based; details: time hrs <=6
Mus musculus [17] = assay: Sleep modulation activity in mouse assessed as decrease in time spent in rapid eye movement sleep during light phase at 40 to 60 mg/kg, ip measured up to 3 hrs of post injection; details: dose 40-60 mg/kg, time hrs <=3

Structure (SMILES)	EC50 (Orexin receptor type 2 [8]) [µM]	EC50 [9] [µM]	other results
COc1ccc(-c2cccc(C(=O)N(C)Cc3ccncc3)c2)cc1S(=O)(=O)Nc1cccc(NCCNC(=O)c2cccc(C)c2)c1	–	–	Activity (Mus musculus [1]): Active; Activity (Mus musculus [2]): inactive; Activity (Mus musculus [3]): Active; Activity (Mus musculus [4]): Active; Activity (Mus musculus [5]): Active; Activity (Mus musculus [6]): Active; Activity (Mus musculus [7]): Active
COc1ccc(-c2cccc(C(=O)N(C)C)c2)cc1S(=O)(=O)Nc1cccc(NCC(C)NC(=O)c2cccc(C)c2)c1 (stereo not drawn)	0.376	0.666	–
COc1ccc(-c2cccc(C(=O)N(C)C)c2)cc1S(=O)(=O)Nc1cccc(CCNC(=O)c2ccccc2-n2nccn2)c1	–	–	EC50 ([10]; read-out: pEC50 (converted)): < 35.5 µM
COc1ccc(-c2cccc(CN(C)C)c2)cc1S(=O)(=O)Nc1cccc(NCCNC(=O)c2ccccc2N(C)C)c1	0.56	> 10	–
Cc1ccc(Cn2c(=N)n(CC(O)c3ccc(Cl)c(Cl)c3)c3ccccc32)cc1 (stereo not drawn)	–	–	EC50 (Orexin receptor type 2 [11]): > 3.2 µM; EC50 ([10]; read-out: EC50): > 3.2 µM
COc1ccc(-c2cccc(C(=O)N(C)C)c2)cc1S(=O)(=O)Nc1cccc(N2CCN(C(=O)c3cccc(C)c3)CC2)c1	> 10	> 10	–
COc1ccc(-c2csc(C(=O)N(C)C)c2)cc1S(=O)(=O)Nc1cccc(NCCNC(=O)c2cccc(C)c2)c1	0.166	–	–
COc1ccc(-c2cccc(C(=O)N(C)C)c2)cc1C(=O)Nc1cccc(NCCNC(=O)c2cccc(C)c2)c1	1.27	> 10	–
COc1ccc(-c2cccc(C(=O)N(C)c3ccccn3)c2)cc1S(=O)(=O)Nc1cccc(NCCNC(=O)c2cccc(C)c2)c1	–	> 10	–
COc1ccc(/C=C/C(=O)N(C)C)cc1S(=O)(=O)Nc1cccc(NCCNC(=O)c2cccc(C)c2)c1	> 10	–	–
COc1ccc(-c2cccc(C(=O)N(C)Cc3ccncc3)c2)cc1C(=O)Nc1cccc(NCCNC(=O)c2cccc(C)c2)c1	0.863	> 10	–
COc1ccc(-c2cccc(C(=O)N(C)Cc3ccccc3)c2)cc1S(=O)(=O)Nc1cccc(NCCNC(=O)c2cccc(C)c2)c1	–	> 10	–
COc1ccc(-c2cccc(C(=O)NCc3ccccn3)c2)cc1S(=O)(=O)Nc1cccc(NCCNC(=O)c2cccc(C)c2)c1	–	> 10	–
COc1ccc(-c2cccc(C(=O)NCCN(C)C)c2)cc1S(=O)(=O)Nc1cccc(NCCNC(=O)c2cccc(C)c2)c1	–	> 10	–
COC(=O)N1CCC[C@H](NS(C)(=O)=O)[C@@H]1CO[C@H]1CC[C@@H](c2ccccc2)CC1 [DANAVOREXTON]	–	–	EC50 ([10]; read-out: EC50): > 30 µM
COc1ccc(-c2cccc(C(=O)N(C)C)c2)cc1S(=O)(=O)Nc1cccc(N2CCN(C(=O)c3ccccc3N(C)C)CC2)c1	> 10	> 10	–
COc1ccc(CCC(=O)N(C)C)cc1S(=O)(=O)Nc1cccc(NCCNC(=O)c2cccc(C)c2)c1	> 10	–	–
COc1ccc(-c2cccc(C(=O)N(C)C)c2)cc1S(=O)(=O)Nc1cccc(NCCNC(=O)c2ccccc2N(C)C)c1	0.165	0.824	Activity (Mus musculus [12]): Active; Activity (Mus musculus [13]): Active; Activity (Mus musculus [14]): inactive; Activity (Mus musculus [15]): Active; Activity (Mus musculus [16]): inactive; Activity (Mus musculus [17]): Active
